Source: ChEMBL document CHEMBL1152648, “Synthesis and biological evaluation of epothilone A dimeric compounds” (Bioorg Med Chem, 2009)
≈ marks a conversion by molar mass, not a printed value.

Legend:
A549 = test: Cytotoxicity against human A549 cells after 72 hrs by methylene blue assay; type: functional, cell-based; settings: A549, 72 h
Procedure, shortened: (§1)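 Cells exposed to compounds for 72 h, then fixed. Protein content quantified by methylene blue staining. IC50 is 50% inhibition of control growth. Means ± SD of three independent experiments.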

MCF7 = test: Cytotoxicity against human MCF7 cells after 72 hrs by methylene blue assay; type: functional, cell-based; settings: MCF7, 72 h; procedure, shortened: as §1
HT-1080 = test: Cytotoxicity against human HT1080 cells after 3 days by MTT assay; type: functional, cell-based; settings: HT-1080, 72 h
Procedure, shortened: (§2)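 Cells (3 × 10^3 BAE or 2 × 10^3 HT1080) in their growth media with serial compound dilutions, 3 days, 37 °C, 5% CO2. MTT added for 4 h, formazan dissolved in 0.04 N HCl–2-propanol, read at 550 nm. Triplicate determinations. IC50 is the concentration giving 50% cell survival. Means ± SD of three independent experiments.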

[1] = Cytotoxicity against mouse betaD10 cells after 96 hrs by MTS assay; type: functional, cell-based
Procedure, shortened: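 βD10 lung tumor cells from c-myc/c-raf double transgenic mice seeded at 10^3 cells/well and left to attach 24 h. Compounds added in medium at various concentrations for 24 or 96 h. MTS/PES reagent then 1 h at 37 °C, absorbance at 490 nm. Quintuplicates, expressed as % of control.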

[2] = Cytotoxicity against BAEC; settings: Bos taurus; procedure, shortened: as §2
[3] = Antiangiogenic activity in BAEC assessed as inhibition of tube formation after 7 hrs by cell differentiation assay; type: functional; settings: Bos taurus
Procedure, shortened: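 BAE cells (5 × 10^4) in DMEM plated on polymerized Matrigel (about 10.5 mg/mL), compounds added at different amounts, 37 °C, 5% CO2, 7 h. Cord/tube formation photographed at 200×. Each concentration tested in duplicate, scored by two observers.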

[4] = Antiangiogenic activity in BAEC assessed as inhibition cell migration after 24 hrs by […] migration assay; type: functional; settings: Bos taurus
Procedure, shortened: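 BAE monolayers grown to confluence, wounded with pipette tips to give one acellular 1 mm-wide lane per well, washed, then given complete medium with or without test compounds. Same wounded areas photographed at 0, 7 and 24 h under microscope.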

Tubulin (Sus scrofa) [5] = biological target: T1, Tubulin (Sus scrofa) (UniProt P02554+P02550); test: Induction of pig brain tubulin polymerization at 5 uM
Tubulin (Sus scrofa) [6] = biological target: T1, Tubulin (Sus scrofa); test: Induction of pig brain tubulin polymerization at 10 uM

T1 sequence (P02550 whole entry, looked up): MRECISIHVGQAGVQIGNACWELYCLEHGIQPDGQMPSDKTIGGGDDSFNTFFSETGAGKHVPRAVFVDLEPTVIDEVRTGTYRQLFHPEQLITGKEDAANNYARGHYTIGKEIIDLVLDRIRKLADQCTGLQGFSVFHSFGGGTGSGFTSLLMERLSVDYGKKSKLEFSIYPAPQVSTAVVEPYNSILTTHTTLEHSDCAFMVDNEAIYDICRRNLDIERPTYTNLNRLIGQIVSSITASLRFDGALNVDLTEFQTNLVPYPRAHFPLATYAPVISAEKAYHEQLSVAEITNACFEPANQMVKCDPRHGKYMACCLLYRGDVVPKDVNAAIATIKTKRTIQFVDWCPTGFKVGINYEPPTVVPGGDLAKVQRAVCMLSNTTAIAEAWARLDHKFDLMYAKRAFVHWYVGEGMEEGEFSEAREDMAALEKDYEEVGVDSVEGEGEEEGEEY
T1 sequence (P02554 whole entry, looked up): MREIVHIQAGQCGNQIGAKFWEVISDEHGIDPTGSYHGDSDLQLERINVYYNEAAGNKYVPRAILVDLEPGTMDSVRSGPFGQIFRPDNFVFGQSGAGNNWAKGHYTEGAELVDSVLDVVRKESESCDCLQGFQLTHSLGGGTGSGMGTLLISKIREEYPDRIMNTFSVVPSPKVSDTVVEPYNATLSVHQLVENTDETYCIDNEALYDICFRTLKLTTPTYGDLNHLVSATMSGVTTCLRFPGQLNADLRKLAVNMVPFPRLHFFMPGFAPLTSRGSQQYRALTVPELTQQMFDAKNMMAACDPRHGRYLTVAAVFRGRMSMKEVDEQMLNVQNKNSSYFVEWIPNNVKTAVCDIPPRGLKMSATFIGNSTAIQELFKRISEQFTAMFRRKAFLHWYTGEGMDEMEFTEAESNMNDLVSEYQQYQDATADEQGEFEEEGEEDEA

## C/C(=C\c1csc(C)n1)[C@@H]1C[C@@H]2O[C@@H]2CCC[C@H](C)[C@H](OC(=O)CCCCCCC(=O)O[C@H]2[C@@H](C)CCC[C@H]3O[C@H]3C[C@@H](/C(C)=C/c3csc(C)n3)OC(=O)C[C@H](O)C(C)(C)C(=O)[C@@H]2C)[C@@H](C)C(=O)C(C)(C)[C@@H](O)CC(=O)O1
A549
  IC50: 316 nM
MCF7
  IC50: 321 nM
HT-1080
  IC50: 17 nM
[1]
  IC50: 2500 nM
[2]
  IC50: 20 nM
[3]
  MIC: 0.1 µM (≈ 0.113 µg/mL)
[4]
  MIC: 0.1 µM (≈ 0.113 µg/mL)
Tubulin (Sus scrofa) [5]
  % tubulin polymerization: 0.7%
Tubulin (Sus scrofa) [6]
  % tubulin polymerization: 0.3%

## C/C(=C\c1csc(C)n1)[C@@H]1C[C@@H]2O[C@@H]2CCC[C@H](C)[C@H](OC(=O)CCCCC(=O)O[C@H]2[C@@H](C)CCC[C@H]3O[C@H]3C[C@@H](/C(C)=C/c3csc(C)n3)OC(=O)C[C@H](O)C(C)(C)C(=O)[C@@H]2C)[C@@H](C)C(=O)C(C)(C)[C@@H](O)CC(=O)O1
A549
  IC50: 405 nM
MCF7
  IC50: 412 nM
HT-1080
  IC50: 69 nM
[1]
  IC50: 70500 nM
[2]
  IC50: 40 nM
[3]
  MIC: 0.1 µM (≈ 0.11 µg/mL)
[4]
  MIC: 0.1 µM (≈ 0.11 µg/mL)
Tubulin (Sus scrofa) [5]
  % tubulin polymerization: 0.2%
Tubulin (Sus scrofa) [6]
  % tubulin polymerization: 0.7%

## C/C(=C\c1csc(C)n1)[C@@H]1C[C@@H]2O[C@@H]2CCC[C@H](C)[C@H](OC(=O)CCCCCCCCC(=O)O[C@H]2[C@@H](C)CCC[C@H]3O[C@H]3C[C@@H](/C(C)=C/c3csc(C)n3)OC(=O)C[C@H](O)C(C)(C)C(=O)[C@@H]2C)[C@@H](C)C(=O)C(C)(C)[C@@H](O)CC(=O)O1
A549
  IC50: 956 nM
MCF7
  IC50: 1030 nM
HT-1080
  IC50: 13 nM
[1]
  IC50: 5020 nM
[2]
  IC50: 39 nM
[3]
  MIC: 0.05 µM (≈ 0.0577 µg/mL)
[4]
  MIC: 0.1 µM (≈ 0.115 µg/mL)
Tubulin (Sus scrofa) [5]
  % tubulin polymerization: 0.1%
Tubulin (Sus scrofa) [6]
  % tubulin polymerization: 0.6%

## C/C(=C\c1csc(C)n1)[C@@H]1C[C@@H]2O[C@@H]2CCC[C@H](C)[C@H](OC(=O)CCSSCCC(=O)O[C@H]2[C@@H](C)CCC[C@H]3O[C@H]3C[C@@H](/C(C)=C/c3csc(C)n3)OC(=O)C[C@H](O)C(C)(C)C(=O)[C@@H]2C)[C@@H](C)C(=O)C(C)(C)[C@@H](O)CC(=O)O1
A549
  IC50: 367 nM
MCF7
  IC50: 379 nM
HT-1080
  IC50: 43 nM
[1]
  IC50: 3.3 nM
[2]
  IC50: 111 nM
[3]
  MIC: 0.05 µM (≈ 0.0581 µg/mL)
[4]
  MIC: 0.1 µM (≈ 0.116 µg/mL)
Tubulin (Sus scrofa) [5]
  % tubulin polymerization: 0%
Tubulin (Sus scrofa) [6]
  % tubulin polymerization: 0.2%

## C/C(=C\c1csc(C)n1)[C@@H]1C[C@@H]2O[C@@H]2CCC[C@H](C)[C@H](OC(=O)CCCSSCCCC(=O)O[C@H]2[C@@H](C)CCC[C@H]3O[C@H]3C[C@@H](/C(C)=C/c3csc(C)n3)OC(=O)C[C@H](O)C(C)(C)C(=O)[C@@H]2C)[C@@H](C)C(=O)C(C)(C)[C@@H](O)CC(=O)O1
A549
  IC50: 383 nM
MCF7
  IC50: 432 nM
HT-1080
  IC50: 71 nM
[1]
  IC50: 2000 nM
[2]
  IC50: 133 nM
[3]
  MIC: 0.1 µM (≈ 0.119 µg/mL)
[4]
  MIC: 0.1 µM (≈ 0.119 µg/mL)
Tubulin (Sus scrofa) [5]
  % tubulin polymerization: 0.5%
Tubulin (Sus scrofa) [6]
  % tubulin polymerization: 0.2%

## C/C(=C\c1csc(C)n1)[C@@H]1C[C@@H]2O[C@@H]2CCC[C@H](C)[C@H](O)[C@@H](C)C(=O)C(C)(C)[C@@H](O)CC(=O)O1 [EPOTHILONE A]
A549
  IC50: 2.6 nM
MCF7
  IC50: 2.5 nM
HT-1080
  IC50: 1.3 nM
[1]
  IC50: 70 nM
[2]
  IC50: 0.7 nM
[3]
  MIC: 0.005 µM (≈ 0.00247 µg/mL)
[4]
  MIC: 0.005 µM (≈ 0.00247 µg/mL)
Tubulin (Sus scrofa) [5]
  % tubulin polymerization: 92.2%
Tubulin (Sus scrofa) [6]
  % tubulin polymerization: 99.8%

## C/C(=C\c1csc(C)n1)[C@@H]1C[C@@H]2O[C@@H]2CCC[C@H](C)[C@H](OC(=O)CSSCC(=O)O[C@H]2[C@@H](C)CCC[C@H]3O[C@H]3C[C@@H](/C(C)=C/c3csc(C)n3)OC(=O)C[C@H](O)C(C)(C)C(=O)[C@@H]2C)[C@@H](C)C(=O)C(C)(C)[C@@H](O)CC(=O)O1
A549
  IC50: 319 nM
MCF7
  IC50: 357 nM
HT-1080
  IC50: 290 nM
[1]
  IC50: 1000 nM
[2]
  IC50: 29 nM
[3]
  MIC: 0.1 µM (≈ 0.113 µg/mL)
[4]
  MIC: 0.05 µM (≈ 0.0567 µg/mL)
Tubulin (Sus scrofa) [5]
  % tubulin polymerization: 0.3%
Tubulin (Sus scrofa) [6]
  % tubulin polymerization: 1%
